In ChEMBL document CHEMBL1126562, “(1-Butyl-4-piperidinyl)methyl 8-amino-7-chloro-1,4-benzodioxane-5-carboxylate hydrochloride: a highly potent and selective 5-HT4 receptor antagonist derived from metoclopramide” (J Med Chem, 1993):

Tests used:
[1] = molecular target: 5-hydroxytryptamine receptor 4 (Cavia porcellus, UniProt O70528); test: Inhibition of 5-HT-evoked 5-HT4 receptor-mediated contractions in the guinea pig distal colon longitudinal muscle myenteric plexus (LMMP); assay type: functional
Chain of 5-hydroxytryptamine receptor 4 (O70528 whole entry): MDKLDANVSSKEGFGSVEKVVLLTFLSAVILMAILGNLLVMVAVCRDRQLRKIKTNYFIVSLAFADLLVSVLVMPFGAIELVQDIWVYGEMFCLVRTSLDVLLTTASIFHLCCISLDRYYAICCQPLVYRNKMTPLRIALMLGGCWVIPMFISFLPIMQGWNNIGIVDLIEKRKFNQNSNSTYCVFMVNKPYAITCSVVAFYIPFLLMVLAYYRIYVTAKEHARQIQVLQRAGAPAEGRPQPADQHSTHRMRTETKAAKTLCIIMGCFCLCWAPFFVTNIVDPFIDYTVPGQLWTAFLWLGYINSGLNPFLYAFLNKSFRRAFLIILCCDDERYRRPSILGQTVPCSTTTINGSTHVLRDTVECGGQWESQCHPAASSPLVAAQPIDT

[2] = molecular target: Beta-2 adrenergic receptor (Homo sapiens, UniProt P07550); test: Tested against Beta-2 adrenergic receptor
Chain of Beta-2 adrenergic receptor (P07550 whole entry): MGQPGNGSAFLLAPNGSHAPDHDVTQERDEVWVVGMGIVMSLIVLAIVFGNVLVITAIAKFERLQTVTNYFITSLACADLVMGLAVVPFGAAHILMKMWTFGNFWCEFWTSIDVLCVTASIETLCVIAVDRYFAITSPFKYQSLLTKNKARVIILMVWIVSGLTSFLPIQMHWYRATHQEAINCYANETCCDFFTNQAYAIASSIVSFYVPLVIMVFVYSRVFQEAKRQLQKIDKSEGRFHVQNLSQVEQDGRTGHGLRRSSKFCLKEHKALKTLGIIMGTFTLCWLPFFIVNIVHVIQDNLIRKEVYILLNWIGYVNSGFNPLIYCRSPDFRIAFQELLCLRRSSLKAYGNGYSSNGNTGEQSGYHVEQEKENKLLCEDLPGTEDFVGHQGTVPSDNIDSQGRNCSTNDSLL

[3] = Concentration-dependent rightward shift of the 5-HT curve yielding an apparent pA2; assay type: ADME
[4] = molecular target: 5-hydroxytryptamine receptor 1E (Homo sapiens, UniProt P28566); test: Tested for binding affinity towards cloned human 5-hydroxytryptamine 1E receptor using [3H]5-HT as radioligand
Chain of 5-hydroxytryptamine receptor 1E (P28566 whole entry): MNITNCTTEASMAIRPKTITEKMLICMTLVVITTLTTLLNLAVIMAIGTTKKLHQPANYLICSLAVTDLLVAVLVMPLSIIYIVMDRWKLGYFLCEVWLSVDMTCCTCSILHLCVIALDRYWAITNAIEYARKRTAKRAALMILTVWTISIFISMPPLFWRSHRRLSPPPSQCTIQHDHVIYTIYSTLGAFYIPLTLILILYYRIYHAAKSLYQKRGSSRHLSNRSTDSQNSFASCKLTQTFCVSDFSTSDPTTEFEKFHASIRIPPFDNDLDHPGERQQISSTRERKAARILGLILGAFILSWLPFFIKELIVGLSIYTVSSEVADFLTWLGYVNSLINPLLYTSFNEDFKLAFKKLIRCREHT
Procedure, shortened: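 Radioligand binding on the cloned human 5-HT1E receptor, labelled with [³H]-5-HT.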

[5] = molecular target: T1, Alpha-1D adrenergic receptor (Rattus norvegicus, UniProt P23944); test: Tested against adrenergic alpha-1 receptor radiolabeled with [3H]7-methoxyprazosin
T1 sequence (P23944 whole entry): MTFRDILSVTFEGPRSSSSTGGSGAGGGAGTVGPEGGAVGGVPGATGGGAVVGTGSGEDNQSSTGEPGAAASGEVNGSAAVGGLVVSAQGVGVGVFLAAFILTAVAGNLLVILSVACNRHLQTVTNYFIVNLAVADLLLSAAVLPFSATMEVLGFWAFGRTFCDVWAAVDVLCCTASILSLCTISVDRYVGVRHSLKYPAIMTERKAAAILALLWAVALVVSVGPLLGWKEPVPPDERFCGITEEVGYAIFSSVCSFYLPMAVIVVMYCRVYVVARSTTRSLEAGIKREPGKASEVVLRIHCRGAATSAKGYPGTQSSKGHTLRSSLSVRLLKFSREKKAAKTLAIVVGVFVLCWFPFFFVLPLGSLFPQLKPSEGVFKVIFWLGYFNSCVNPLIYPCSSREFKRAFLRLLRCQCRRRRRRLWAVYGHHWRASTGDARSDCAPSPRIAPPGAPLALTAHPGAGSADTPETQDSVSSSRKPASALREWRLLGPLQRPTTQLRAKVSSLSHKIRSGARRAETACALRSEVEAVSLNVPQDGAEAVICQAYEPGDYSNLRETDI
Procedure, shortened: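 α1-Adrenoceptor binding, radiolabelled with [³H]-7-methoxyprazosin.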

[6] = Acid dissociation constant was determined; assay type: ADME
[7] = molecular target: T2, 5-hydroxytryptamine receptor 2C (Homo sapiens, UniProt P28335); test: Tested agains t5-hydroxytryptamine 2C receptor in experiment 1
T2 sequence (P28335 whole entry): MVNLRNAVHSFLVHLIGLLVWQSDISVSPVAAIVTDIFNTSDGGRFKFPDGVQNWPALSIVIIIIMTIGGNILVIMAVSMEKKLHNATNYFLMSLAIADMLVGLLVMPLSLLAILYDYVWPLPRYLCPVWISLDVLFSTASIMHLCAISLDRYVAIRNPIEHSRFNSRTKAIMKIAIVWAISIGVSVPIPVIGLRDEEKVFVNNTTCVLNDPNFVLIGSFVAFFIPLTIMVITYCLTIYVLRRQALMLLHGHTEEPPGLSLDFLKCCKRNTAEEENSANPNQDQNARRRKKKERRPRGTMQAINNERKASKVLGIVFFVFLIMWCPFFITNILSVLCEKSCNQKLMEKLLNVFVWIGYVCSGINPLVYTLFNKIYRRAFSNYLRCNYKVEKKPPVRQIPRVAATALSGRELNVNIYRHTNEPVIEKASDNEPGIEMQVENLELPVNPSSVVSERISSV

[8] = molecular target: T3, Alpha-2A adrenergic receptor (Homo sapiens, UniProt P08913); test: Tested against adrenergic alpha-2 receptor
T3 sequence (P08913 whole entry): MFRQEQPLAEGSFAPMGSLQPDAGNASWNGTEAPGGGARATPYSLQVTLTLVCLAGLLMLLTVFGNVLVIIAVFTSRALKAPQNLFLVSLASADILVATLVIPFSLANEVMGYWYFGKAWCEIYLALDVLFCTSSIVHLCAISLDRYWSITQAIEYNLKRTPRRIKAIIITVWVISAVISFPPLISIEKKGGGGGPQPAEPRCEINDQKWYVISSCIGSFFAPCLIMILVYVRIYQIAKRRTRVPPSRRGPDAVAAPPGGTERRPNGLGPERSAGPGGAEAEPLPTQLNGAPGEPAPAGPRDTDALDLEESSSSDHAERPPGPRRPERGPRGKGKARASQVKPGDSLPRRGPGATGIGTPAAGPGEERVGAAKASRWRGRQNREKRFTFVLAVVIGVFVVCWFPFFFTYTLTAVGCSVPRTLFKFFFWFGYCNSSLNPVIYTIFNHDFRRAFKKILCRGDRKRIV

[9] = molecular target: Serotonin 3 (5-HT3) receptor; test: Tested against 5-hydroxytryptamine 3 receptor in experiment 1; assay type: protein-complex assay
[10] = molecular target: T4, 5-hydroxytryptamine receptor 1A (Mus musculus, UniProt Q64264); test: Tested against 5-hydroxytryptamine 1A receptor
T4 sequence (Q64264 whole entry): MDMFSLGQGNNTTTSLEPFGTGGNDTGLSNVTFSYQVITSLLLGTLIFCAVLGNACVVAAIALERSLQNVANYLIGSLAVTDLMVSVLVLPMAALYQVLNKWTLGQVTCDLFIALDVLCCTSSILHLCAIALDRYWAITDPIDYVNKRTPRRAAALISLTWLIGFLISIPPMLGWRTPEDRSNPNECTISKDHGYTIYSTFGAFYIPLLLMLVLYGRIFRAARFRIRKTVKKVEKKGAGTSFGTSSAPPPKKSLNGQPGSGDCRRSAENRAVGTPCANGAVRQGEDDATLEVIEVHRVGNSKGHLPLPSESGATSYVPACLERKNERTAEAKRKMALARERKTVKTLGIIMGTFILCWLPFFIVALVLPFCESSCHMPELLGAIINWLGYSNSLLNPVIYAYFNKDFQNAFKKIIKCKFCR

[11] = molecular target: 5-hydroxytryptamine receptor 1D (Homo sapiens, UniProt P28221); test: Tested against 5-hydroxytryptamine 1D receptor
Chain of 5-hydroxytryptamine receptor 1D (P28221 whole entry): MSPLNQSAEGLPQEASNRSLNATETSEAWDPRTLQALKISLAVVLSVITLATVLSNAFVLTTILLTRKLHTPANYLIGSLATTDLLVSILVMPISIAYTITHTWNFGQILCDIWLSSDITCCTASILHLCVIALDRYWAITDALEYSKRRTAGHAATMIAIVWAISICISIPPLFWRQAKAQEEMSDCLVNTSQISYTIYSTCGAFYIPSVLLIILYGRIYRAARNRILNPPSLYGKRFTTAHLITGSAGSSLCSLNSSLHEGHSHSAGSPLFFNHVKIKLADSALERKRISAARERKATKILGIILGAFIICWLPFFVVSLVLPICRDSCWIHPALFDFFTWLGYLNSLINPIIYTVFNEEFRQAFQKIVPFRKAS

D(1A) dopamine receptor = D(1A) dopamine receptor (Mus musculus, UniProt Q61616); test: Tested against dopamine receptor D1
Chain of D(1A) dopamine receptor (Q61616 whole entry): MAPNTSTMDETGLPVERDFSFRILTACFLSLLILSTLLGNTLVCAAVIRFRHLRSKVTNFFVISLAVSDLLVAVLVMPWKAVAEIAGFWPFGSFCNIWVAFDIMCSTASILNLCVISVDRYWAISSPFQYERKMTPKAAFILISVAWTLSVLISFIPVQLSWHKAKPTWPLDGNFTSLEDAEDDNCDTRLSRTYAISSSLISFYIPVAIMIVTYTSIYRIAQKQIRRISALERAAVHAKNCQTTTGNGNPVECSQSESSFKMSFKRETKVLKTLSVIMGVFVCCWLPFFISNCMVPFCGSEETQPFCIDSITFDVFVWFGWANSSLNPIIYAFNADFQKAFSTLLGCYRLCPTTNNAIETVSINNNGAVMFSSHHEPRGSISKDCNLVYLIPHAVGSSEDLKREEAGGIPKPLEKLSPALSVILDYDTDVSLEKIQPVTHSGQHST

[12] = molecular target: T2, 5-hydroxytryptamine receptor 2C; test: Tested against 5-hydroxytryptamine 2C receptor in experiment 2
D(3) dopamine receptor = D(3) dopamine receptor (Homo sapiens, UniProt P35462); test: Tested against dopamine receptor D3 using cloned human receptor expressed in CHO cells radiolabeled with [125I]iodosulpiride; assay type: cell-based
Chain of D(3) dopamine receptor (P35462 whole entry): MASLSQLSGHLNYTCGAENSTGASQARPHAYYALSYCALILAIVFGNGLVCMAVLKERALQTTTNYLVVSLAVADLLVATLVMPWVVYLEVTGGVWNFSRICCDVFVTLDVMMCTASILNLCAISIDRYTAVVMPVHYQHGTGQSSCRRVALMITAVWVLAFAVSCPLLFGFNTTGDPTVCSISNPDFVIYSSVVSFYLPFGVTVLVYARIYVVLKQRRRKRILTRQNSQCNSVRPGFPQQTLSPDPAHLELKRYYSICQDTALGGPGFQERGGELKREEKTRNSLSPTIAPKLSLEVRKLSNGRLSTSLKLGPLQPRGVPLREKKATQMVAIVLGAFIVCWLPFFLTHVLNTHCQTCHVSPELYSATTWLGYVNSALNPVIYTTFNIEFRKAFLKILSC
Procedure, shortened: (§1)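 Competition binding on cloned human D2 or D3 receptors expressed in CHO cells, radiolabelled with [¹²⁵I]iodosulpride.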

D(2) dopamine receptor = D(2) dopamine receptor (Homo sapiens, UniProt P14416); test: Tested against dopamine receptor D2 using cloned human receptor expressed in CHO cells radiolabeled with [125I]iodosulpiride; assay type: cell-based; procedure, shortened: as §1
Chain of D(2) dopamine receptor (P14416 whole entry): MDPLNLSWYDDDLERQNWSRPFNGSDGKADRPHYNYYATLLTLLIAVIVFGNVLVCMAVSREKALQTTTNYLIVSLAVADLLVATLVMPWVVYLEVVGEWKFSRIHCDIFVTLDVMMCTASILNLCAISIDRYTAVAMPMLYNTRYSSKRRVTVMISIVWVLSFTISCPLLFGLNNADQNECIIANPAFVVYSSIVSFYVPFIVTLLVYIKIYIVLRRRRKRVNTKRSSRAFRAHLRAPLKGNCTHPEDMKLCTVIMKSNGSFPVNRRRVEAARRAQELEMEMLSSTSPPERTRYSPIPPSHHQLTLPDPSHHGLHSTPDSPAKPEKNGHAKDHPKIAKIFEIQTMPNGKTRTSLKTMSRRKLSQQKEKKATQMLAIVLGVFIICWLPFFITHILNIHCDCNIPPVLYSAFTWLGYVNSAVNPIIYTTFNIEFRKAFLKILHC

[13] = molecular target: 5-hydroxytryptamine receptor 2A (Homo sapiens, UniProt P28223); test: Tested against 5-hydroxytryptamine 2A receptor
Chain of 5-hydroxytryptamine receptor 2A (P28223 whole entry): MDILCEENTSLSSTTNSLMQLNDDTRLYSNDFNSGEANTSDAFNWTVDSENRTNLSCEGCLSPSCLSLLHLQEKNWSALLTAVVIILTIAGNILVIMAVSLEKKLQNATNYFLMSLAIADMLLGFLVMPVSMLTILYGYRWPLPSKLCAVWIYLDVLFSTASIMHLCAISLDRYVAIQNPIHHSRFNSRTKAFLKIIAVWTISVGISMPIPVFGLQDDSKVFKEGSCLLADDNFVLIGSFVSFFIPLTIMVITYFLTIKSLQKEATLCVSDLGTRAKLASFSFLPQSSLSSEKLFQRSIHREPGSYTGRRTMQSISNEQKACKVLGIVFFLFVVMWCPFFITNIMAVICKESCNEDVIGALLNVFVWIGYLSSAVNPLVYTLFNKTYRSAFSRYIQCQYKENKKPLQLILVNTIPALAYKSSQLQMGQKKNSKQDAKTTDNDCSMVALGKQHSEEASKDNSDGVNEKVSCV

[14] = Partition coefficient (logP); assay type: physicochemical; conditions: octanol/water
[15] = molecular target: Beta-1 adrenergic receptor (Homo sapiens, UniProt P08588); test: Tested against Beta-1 adrenergic receptor
Chain of Beta-1 adrenergic receptor (P08588 whole entry): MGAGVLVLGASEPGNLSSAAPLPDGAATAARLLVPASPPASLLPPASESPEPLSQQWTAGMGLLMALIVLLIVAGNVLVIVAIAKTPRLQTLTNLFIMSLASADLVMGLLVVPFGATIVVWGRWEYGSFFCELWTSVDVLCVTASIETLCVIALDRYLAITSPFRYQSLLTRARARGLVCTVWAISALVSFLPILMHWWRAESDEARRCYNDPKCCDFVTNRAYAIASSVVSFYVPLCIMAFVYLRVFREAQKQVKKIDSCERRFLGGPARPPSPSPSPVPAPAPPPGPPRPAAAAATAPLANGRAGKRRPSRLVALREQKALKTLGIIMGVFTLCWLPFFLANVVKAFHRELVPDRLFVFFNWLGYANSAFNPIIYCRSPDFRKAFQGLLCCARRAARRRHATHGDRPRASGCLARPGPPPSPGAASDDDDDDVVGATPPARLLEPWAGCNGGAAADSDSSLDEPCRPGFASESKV

[16] = molecular target: Serotonin 3 (5-HT3) receptor; test: Tested against 5-hydroxytryptamine 3 receptor in experiment 2; assay type: protein-complex assay

## CCCCN1CCC(COC(=O)c2cccc3c2OCCCO3)CC1
[1]
  IC50: 50.1 nM

## CCCCN1CCC(COC(=O)c2cc(Cl)c(N)c3c2OCCO3)CC1
[2]
  Ki: > 1000 nM
[3]
  pA2: 10.8
[4]
  Ki: > 10 µM
[5]
  Ki: > 1000 nM
[6]
  pKa: 10.4
[1]
  IC50: 0.1 nM
[7]
  Ki: 126 nM
[8]
  Ki: > 1000 nM
[9]
  Log Ki: -6.6
[10]
  Ki: > 1000 nM
[11]
  Ki: > 10 µM
D(1A) dopamine receptor
  Ki: > 1000 nM
[12]
  Ki: 79.4 nM
D(3) dopamine receptor
  Ki: > 1000 nM
D(2) dopamine receptor
  Ki: > 10 µM
[13]
  Ki: > 1000 nM
[14]
  logP: 4.86
[15]
  Ki: > 1000 nM
[16]
  Log Ki: -6.7

## CCCCN1CCC(COC(=O)c2cccc3c2OCCO3)CC1
[1]
  IC50: 6.31 nM

## CCCCN1CCC(COC(=O)c2cc(Cl)c(N)cc2OC)CC1
[1]
  IC50: 1 nM

## CCN(CC)CCOC(=O)c1cc(Cl)c(N)cc1OC
[1]
  IC50: 251 nM

## CCCCN1CCC(COC(=O)c2cccc3c2OCO3)CC1
[1]
  IC50: 63.1 nM

## CN1[C@@H]2CC[C@H]1C[C@@H](OC(=O)c1c[nH]c3ccccc13)C2 [TROPISETRON]
[1]
  IC50: 3160 nM

## CCCCN1CCC(CNC(=O)c2cc(Cl)c(N)cc2OC)CC1
[1]
  IC50: 10 nM
